According to ChEMBL document CHEMBL3045637, “Highly variable insect control efficacy of Tephrosia vogelii chemotypes” (2012):
≈ marks a conversion by molar mass, not a printed value. Calls of active or inactive are those of the source. The calls are words filed in the database; no cut-off is given here.

What was measured:
Callosobruchus maculatus [1] = test: Insecticidal activity against adult Callosobruchus maculatus assessed reduction mean survival fraction measured 72 hr post dose (reference value: 4.4 +/- 0.31 mean survival fraction); type: functional
Callosobruchus maculatus [2] = test: Insecticidal activity against adult Callosobruchus maculatus assessed mean survival fraction ratio at 10 ppm measured 72 hr post dose (reference value: 4.4 +/- 0.31 mean survival fraction); type: functional
Callosobruchus maculatus [3] = test: Insecticidal activity against adult Callosobruchus maculatus assessed mean survival fraction ratio at 100 ppm measured 72 hr post dose (reference value: 4.4 +/- 0.31 mean survival fraction); type: functional
Callosobruchus maculatus [4] = test: Insecticidal activity against adult Callosobruchus maculatus assessed mean survival fraction ratio at 500 ppm measured 72 hr post dose (reference value: 4.4 +/- 0.31 mean survival fraction); type: functional
Callosobruchus maculatus [5] = test: Inhibition of F1 generation emergence in adult Callosobruchus maculatus grown on compound pre-treated cowpea seeds assessed as reduction in adult emergence at 10 to 500 ppm measured over 2 weeks from start of F1 emergence; type: functional, organism-based
How it was run: (§1)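 Compounds in acetone at 500, 100 and 10 ppm were coated onto cowpea seed by rotary evaporation (5 mL per 25 g) and air-dried 1 h. 5 g of treated seed went in a vial with 5 mated females, 2–3 days old, 5 replicates per treatment. Females were removed at 72 h and eggs counted. F1 emergence was counted from day 25 over two weeks. Means compared by ANOVA with SNK or LSD.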

Callosobruchus maculatus [6] = test: Inhibition of oviposition in adult Callosobruchus maculatus grown on compound pre-treated cowpea seeds assessed as reduction in number of eggs at 10 to 500 ppm measured after 72 hr; type: functional, organism-based; how it was run: as §1

| SMILES | LC50 (Callosobruchus maculatus [1]) [µg/mL] | Ratio (Callosobruchus maculatus [2]) | Ratio (Callosobruchus maculatus [3]) | Ratio (Callosobruchus maculatus [4]) | inhibition (Callosobruchus maculatus [5]) | inhibition (Callosobruchus maculatus [6]) |
| --- | --- | --- | --- | --- | --- | --- |
| COc1cc2c(cc1OC)[C@]1(O)C(=O)c3ccc4c(c3O[C@@H]1CO2)C1C(O4)C1(C)C (some centres undefined) [SARCOLOBINE] | < 10 | 2 | 1.4 | 0.6 | – | – |
| C=C(C)[C@H]1Cc2c(ccc3c2O[C@@H]2COc4cc(OC)c(OC)cc4[C@@H]2C3=O)O1 [ROTENONE] | < 10 | 1 | 0.7 | 0.4 | Active | Active |
| COc1cc2c(cc1OC)[C@@H]1C(=O)c3ccc4c(c3O[C@@H]1CO2)C=CC(C)(C)O4 [DEGUELIN] | < 10 | 2.6 | 1.4 | 0.9 | Active | Active |
| COc1cc2c(cc1OC)[C@]1(O)C(=O)c3ccc4c(c3O[C@@H]1CO2)C=CC(C)(C)O4 [TEPHROSIN] | 200 (≈ 487 µM) | 2.9 | 2.3 | 1.8 | Active | Active |
| COc1cc2c(c3c1C(=O)C[C@@H](c1ccccc1)O3)C=CC(C)(C)O2 [OBOVATIN 5-METHYL ETHER] | – | 3.8 | 4.2 | 4.2 | – | – |
| COc1cc2c(cc1OC)[C@@H]1C(=O)c3c(O)cc4c(c3O[C@@H]1CO2)C=CC(C)(C)O4 [TOXICAROL] | < 10 | 2.2 | 2.2 | 2.2 | – | – |
